According to ChEMBL document CHEMBL1129996, “1-Aryl-3,5-dihydro-4H-2,3-benzodiazepin-4-ones: novel AMPA receptor antagonists” (J Med Chem, 1997):
Values joined by “and” are separate entries in the source; they are usually repeats but may differ in a detail not shown here. Identical values can stand only once. Values belong to the compound of their own block, whether it stands above or below them.

Columns and labels:
Mus musculus [1] = species on record: Mus musculus; assay: Audiogenic seizures after concomitant treatment with Flumazenil (24.72 uM) in DBA / 2 mice tonic phase; format: functional
[2] = Therapeutic index it is the ratio between TD50 and ED50 (from the clonic phase of the audiogenic seizures); conditions: read-out: TI
How it was run: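 Therapeutic index computed as rotarod TD50 divided by ED50 for the clonic phase of audiogenic seizures in DBA/2 mice.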

[3] = Relative lipophilicity of compound; format: physicochemical; conditions: reversed-phase TLC, acetone/water 2:1
How it was run: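 Reversed-phase TLC type lipophilicity: plates dried 105 °C 1 h, mobile phase acetone:water 2:1, 1 µL of 3 mg/mL CHCl3 solution spotted; five runs with varied positions, mean Rf converted as Rm = log[(1/Rf) - 1].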

Mus musculus [4] = assay: Anticonvulsant activity against the clonic seizures induced by icv injection of AMPA in DBA / 2 mice at a dose range of 10-200 uM / kg (95% confidence limits); format: functional; conditions: central
Mus musculus [5] = species on record: Mus musculus; assay: Audiogenic seizures after concomitant treatment with Flumazenil (8.24 uM) in DBA / 2 mice tonic phase; format: functional
Mus musculus [6] = assay: Anticonvulsant activity against the maximal electroshock in Swiss mice after 45 minutes pretreatment at a dose range uM/kg; format: functional
How it was run: (§1)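 Swiss mice dosed ip in 50% DMSO/50% saline 45 min before ear-clip electroshock (50 mA, 20 ms pulses, 35 Hz, 400 ms). Protection = abolition of tonic hindlimb extension. Usually 4-5 doses with 8-10 mice each; ED50 (95% confidence limits) by Litchfield-Wilcoxon.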

Mus musculus [7] = assay: Audiogenic seizures after pretreatment with Aniracetam in DBA / 2 mice clonic phase at a dose range of 10-200 uM/kg; format: functional
How it was run: (§2)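 DBA/2 mice pretreated with aniracetam 50 nmol icv 60 min before auditory testing, with ip 2,3-benzodiazepine; audiogenic clonic and tonic phases scored; ED50 by Litchfield-Wilcoxon.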

Mus musculus [8] = assay: Anticonvulsant activity against clonic phase of the audiogenic seizures in DBA / 2 mice 30 min after ip administration at a dose range 10-100 uM/kg; format: functional; conditions: 0.5 h
How it was run: (§3)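 Groups of 10 DBA/2 mice of either sex; drug ip (0.1 mL/10 g) as fresh solution in 50% DMSO/50% saline, 30 min before auditory stimulation (12-16 kHz, 109 dB, 60 s or until tonic extension) under perspex dome after 60 s habituation. Latency and incidence of wild running, clonic and tonic phases scored; ED50 (95% confidence limits) by Litchfield-Wilcoxon.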

Mus musculus [9] = assay: Anticonvulsant activity against the tonic seizures induced by icv injection of AMPA in DBA / 2 mice at a dose range of 10-200 uM/kg; format: functional; conditions: central
Mus musculus [10] = species on record: Mus musculus; assay: Audiogenic seizures after concomitant treatment with Flumazenil (8.24 uM) in DBA / 2 mice clonic phase; format: functional
Mus musculus [11] = assay: Audiogenic seizures after pretreatment with Aniracetam in DBA / 2 mice tonic phase at a dose range of 10-200 uM/kg; format: functional; how it was run: as §2
Mus musculus [12] = assay: Anticonvulsant activity against tonic phase of the audiogenic seizures in DBA / 2 mice 30 min after ip administration at a dose range 10-100 uM/kg; format: functional; conditions: 0.5 h; how it was run: as §3
Mus musculus [13] = species on record: Mus musculus; assay: Audiogenic seizures after concomitant treatment with Flumazenil (24.72 uM) in DBA / 2 mice clonic phase; format: functional
[14] = Motor toxicity in 50% of mice on locomotion assessed by Rotarod test following 30 min ip administration; format: organism-based; conditions: mouse, in vivo
How it was run: (§4)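 Male Swiss mice (20-26 g, 48-54 days), groups of 10, trained on rotarod (3 cm, 8 rpm); tested 30 min after ip dosing. Impairment = failure to stay on for 2 min; TD50 (95% confidence limits) by Litchfield-Wilcoxon.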

Mus musculus [15] = species on record: Mus musculus; assay: Pentylenetetrazole-induced seizures in Swiss mice after 45 min pretreatment at a dose range 10-150 uM / kg (95% confidence limits); format: functional
Mus musculus [16] = assay: Anticonvulsant activity against clonic phase of the audiogenic seizures in DBA / 2 mice 30 min after ip administration at a dose range 10-66 uM/kg; format: functional; conditions: 0.5 h; how it was run: as §3
Mus musculus [17] = assay: Anticonvulsant activity against tonic phase of the audiogenic seizures in DBA / 2 mice 30 min after ip administration at a dose range 10-66 uM/kg; format: functional; conditions: 0.5 h; how it was run: as §3
Mus musculus [18] = assay: Anticonvulsant activity against clonic phase of the audiogenic seizures in DBA / 2 mice 30 min after ip administration at a dose range 33-133 uM/kg; format: functional; conditions: 0.5 h; how it was run: as §3
Mus musculus [19] = assay: Anticonvulsant activity against tonic phase of the audiogenic seizures in DBA / 2 mice 30 min after ip administration at a dose range 33-133 uM/kg; format: functional; conditions: 0.5 h; how it was run: as §3
Mus musculus [20] = assay: Anticonvulsant activity against the maximal electroshock in Swiss mice after 45 minutes pretreatment at a dose range 33-200 uM/kg; format: functional; how it was run: as §1
Mus musculus [21] = assay: Anticonvulsant activity against clonic phase of the audiogenic seizures in DBA / 2 mice 30 min after ip administration at a dose range 33-200 uM/kg; format: functional; conditions: 0.5 h; how it was run: as §3
Mus musculus [22] = assay: Anticonvulsant activity against tonic phase of the audiogenic seizures in DBA / 2 mice 30 min after ip administration at a dose range 33-200 uM/kg; format: functional; conditions: 0.5 h; how it was run: as §3
Mus musculus [23] = assay: Pentylenetetrazole-induced seizures in Swiss mice after 45 min pretreatment at a dose range 33-200 uM/kg; format: functional
Mus musculus [24] = assay: Anticonvulsant activity against the maximal electroshock in Swiss mice after 45 minutes pretreatment at a dose range 10-150 uM/kg; format: functional; how it was run: as §1
Mus musculus [25] = assay: Anticonvulsant activity against tonic phase of the audiogenic seizures in DBA / 2 mice 30 min after ip administration at a dose range 10-120 uM/kg; format: functional; conditions: 0.5 h; how it was run: as §3
[26] = Motor toxicity in 50% of mice on locomotion assessed by Rotarod test following 30 min ip administration (95% confidence limits); format: organism-based; conditions: mouse, in vivo; how it was run: as §4
Mus musculus [27] = assay: Anticonvulsant activity against clonic phase of the audiogenic seizures in DBA / 2 mice 30 min after ip administration at a dose range 10-120 uM/kg; format: functional; conditions: 0.5 h; how it was run: as §3
Mus musculus [28] = assay: Anticonvulsant activity against clonic phase of the audiogenic seizures in DBA / 2 mice 30 min after ip administration at a dose range 33-66 uM/kg; format: functional; conditions: 0.5 h; how it was run: as §3
Mus musculus [29] = assay: Anticonvulsant activity against tonic phase of the audiogenic seizures in DBA / 2 mice 30 min after ip administration at a dose range 33-66 uM/kg; format: functional; conditions: 0.5 h; how it was run: as §3

SMILES: COc1ccc2c(c1)CC(=O)N(C)N=C2c1ccccc1
ED50 (Mus musculus [18]): 117 µmol/kg and 32.8 mg/kg | Rm [3]: 0.189 | ED50 (Mus musculus [19]): 99.1 µmol/kg and 27.8 mg/kg

SMILES: COc1ccc2c(c1)CC(=O)NN=C2c1ccccc1
ED50 (Mus musculus [20]): 73.4 µmol/kg | ED50 (Mus musculus [21]): 75.5 µmol/kg and 20 mg/kg | therapeutic index (TD50/ED50) [2]: 2.6 | Rm [3]: -0.052 | ED50 (Mus musculus [22]): 64.8 µmol/kg and 17.2 mg/kg | ED50 (Mus musculus [23]): 98.2 µmol/kg | TD50 at 0.5 h [14]: 197 µmol/kg

SMILES: COc1cc2c(cc1OC)C(c1ccc(N(C(C)=O)C(C)=O)cc1)=NN(C(C)=O)C(=O)C2
Rm [3]: -0.673 | ED50 (Mus musculus [8]): 56.8 µmol/kg and 24.8 mg/kg | ED50 (Mus musculus [12]): 43.9 µmol/kg and 19.2 mg/kg

SMILES: COc1cc2c(cc1OC)C(c1ccc([N+](=O)[O-])cc1)=NNC(=O)C2
ED50 (Mus musculus [24]): > 150 µmol/kg | ED50 (Mus musculus [25]): > 120 µmol/kg and > 44 mg/kg | TD50 at 0.5 h [26]: > 150 µmol/kg | Rm [3]: -0.096 | ED50 (Mus musculus [27]): > 120 µmol/kg and > 44 mg/kg | ED50 (Mus musculus [15]): > 150 µmol/kg

The next lines start with results.

Rm [3]: -0.374
SMILES: COc1cc2c(cc1OC)C(c1ccc(N)cc1)=NN(C)C(=O)C2
ED50 (Mus musculus [1]): 32.2 µmol/kg | therapeutic index (TD50/ED50) [2]: 3.2 | ED50 (Mus musculus [4]): 72.1 µmol/kg | ED50 (Mus musculus [5]): 38.5 µmol/kg | ED50 (Mus musculus [6]): 57.2 µmol/kg | ED50 (Mus musculus [7]): 141 µmol/kg | ED50 (Mus musculus [8]): 50.2 µmol/kg and 16.3 mg/kg | ED50 (Mus musculus [9]): 62.4 µmol/kg | ED50 (Mus musculus [10]): 51.2 µmol/kg | ED50 (Mus musculus [11]): 112 µmol/kg | ED50 (Mus musculus [12]): 43.7 µmol/kg and 14.2 mg/kg | ED50 (Mus musculus [13]): 45.9 µmol/kg | TD50 at 0.5 h [14]: 159 µmol/kg | ED50 (Mus musculus [15]): 70.8 µmol/kg

Rm [3]: -0.327
SMILES: COc1cc2c(cc1OC)C(c1cccc(N)c1)=NN(C)C(=O)C2
ED50 (Mus musculus [16]): 36.8 µmol/kg and 11.9 mg/kg | ED50 (Mus musculus [17]): 30.6 µmol/kg and 9.94 mg/kg

Rm [3]: -0.052
SMILES: COc1cc2c(cc1OC)C(c1ccccc1)=NN(C(C)=O)C(=O)C2
therapeutic index (TD50/ED50) [2]: 1.8 | ED50 (Mus musculus [8]): 101 µmol/kg and 33.3 mg/kg | ED50 (Mus musculus [12]): 72.1 µmol/kg and 24.4 mg/kg | TD50 at 0.5 h [14]: 181 µmol/kg

Rm [3]: 0.25
SMILES: COc1cc2c(cc1OC)C(c1ccc(Cl)cc1)=NN(C)C(=O)C2
ED50 (Mus musculus [28]): 41.2 µmol/kg and 14.2 mg/kg | ED50 (Mus musculus [29]): 38.6 µmol/kg and 13.3 mg/kg

Rm [3]: 0.052
SMILES: COc1cc2c(cc1OC)C(c1cccc([N+](=O)[O-])c1)=NN(C)C(=O)C2
ED50 (Mus musculus [25]): > 120 µmol/kg and > 44 mg/kg | ED50 (Mus musculus [27]): > 120 µmol/kg and > 44 mg/kg
